Source: ChEMBL document CHEMBL4811308, “Design, synthesis and broad spectrum antibreast cancer activity of diarylindoles via induction of apoptosis in aggressive breast cancer cells” (Bioorg Med Chem, 2021)
Activity calls are given as the source filed them. No cut-off for these calls is given here.

Tests used:
MCF7 = test: Cytotoxicity against human MCF7 cells assessed as reduction in cell viability incubated for 24 hrs by MTT assay; format: functional, cell-based; settings: MCF7, 24 h
Method in brief: (§1)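 MTT viability: cells seeded at 1 × 10^4/well, grown 24 h, then exposed to a concentration range of compound for 24 h. MTT (5 mg/mL stock) added for 3 h, formazan dissolved in DMSO, absorbance read at 540 nm.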

MDA-MB-231 = test: Cytotoxicity against human MDA-MB-231 cells assessed as reduction in cell viability incubated for 24 hrs by MTT assay; format: functional, cell-based; settings: MDA-MB-231, 24 h; method in brief: as §1
PC-3 = test: Cytotoxicity against human PC-3 cells assessed as reduction in cell viability incubated for 24 hrs by MTT assay; format: functional, cell-based; settings: PC-3, 24 h; method in brief: as §1
Tubulin (Homo sapiens) = Tubulin (Homo sapiens) (UniProt P68371+Q9H4B7+P0DPH7+P68366+Q13509+Q71U36+P04350+Q3ZCM7+P07437+P68363+Q9BQE3+Q6PEY2+Q13885+Q9BVA1+Q9BUF5); test: Induction of tubulin polymerization (unknown origin) at 10 uM incubated for 1 hr by spectrometric analysis; format: protein-complex assay
HEK293 = test: Cytotoxicity against human HEK293 cells assessed as reduction in cell viability incubated for 24 hrs by MTT assay; format: cell-based; settings: HEK293, 24 h; method in brief: as §1

Row | SMILES | IC50 (MCF7) [µM] | IC50 (MDA-MB-231) [µM] | IC50 (PC-3) [µM] | Activity (Tubulin (Homo sapiens)) | IC50 (HEK293) [µM]
1 | COc1ccc(Cn2c(-c3cc(OC)c(OC)c(OC)c3)cc3cc(OC)ccc32)cc1 | > 30 | > 30 | > 30 |  | 
2 | CC(=O)O[C@H]1C(=O)[C@@]2(C)[C@H]([C@H](OC(=O)c3ccccc3)[C@]3(O)C[C@H](OC(=O)[C@H](O)[C@@H](NC(=O)c4ccccc4)c4ccccc4)C(C)=C1C3(C)C)[C@]1(OC(C)=O)CO[C@@H]1C[C@@H]2O [PACLITAXEL] | 0.48 | 1.6 | 2.6 | Active | 5.8
3 | COc1ccc2c(c1)c(Cc1ccc(O)cc1)c(-c1cc(OC)c(OC)c(OC)c1)n2Cc1ccc(O)cc1 | > 30 | > 30 | > 30 |  | 
4 | COc1ccc(Cc2c(-c3cc(OC)c(OC)c(OC)c3)n(Cc3ccc(OC)cc3)c3ccc(OC)cc23)cc1 | > 30 | > 30 | > 30 |  | 
5 | CC/C(=C(\c1ccccc1)c1ccc(OCCN(C)C)cc1)c1ccccc1 [TAMOXIFEN] | 8.42 |  | 15.8 |  | 22.4
6 | COc1ccc2c(c1)cc(-c1cc(OC)c(OC)c(OC)c1)n2Cc1ccc(OCCN(C)C)cc1 | 6.67 | 7.84 | 6.87 |  | 
7 | COc1ccc2[nH]c(-c3cc(OC)c(OC)c(OC)c3)cc2c1 | > 30 | > 30 | > 30 |  | 
8 | COc1ccc2c(c1)cc(-c1cc(OC)c(OC)c(OC)c1)n2Cc1ccc(O)cc1 | > 30 | 17.3 | > 30 |  | 
9 | COc1ccc2c(c1)cc(-c1cc(OC)c(OC)c(OC)c1)n2Cc1ccc(OCCN2CCCCC2)cc1 | 21.6 | > 30 | 21.8 |  | 
10 | COc1ccc2c(c1)c(Cc1ccc(OCc3ccccc3)cc1)c(-c1cc(OC)c(OC)c(OC)c1)n2Cc1ccc(OCc2ccccc2)cc1 | > 30 | > 30 | > 30 |  | 
11 | COc1ccc2c(c1)c(Cc1ccccc1)c(-c1cc(OC)c(OC)c(OC)c1)n2Cc1ccccc1 | > 30 | > 30 | > 30 |  | 
12 | CCN(CC)CCOc1ccc(Cn2c(-c3cc(OC)c(OC)c(OC)c3)cc3cc(OC)ccc32)cc1 | 29.8 | 13.2 | 15 |  | 
13 | COc1ccc2c(c1)cc(-c1cc(OC)c(OC)c(OC)c1)n2Cc1ccc(OCc2ccccc2)cc1 | > 30 | > 30 | > 30 |  | 
14 | CCOC(=O)COc1ccc(Cn2c(-c3cc(OC)c(OC)c(OC)c3)cc3cc(OC)ccc32)cc1 | > 30 | > 30 | > 30 |  | 
15 | COc1ccc2c(c1)cc(-c1cc(OC)c(OC)c(OC)c1)n2Cc1ccccc1 | > 30 | > 30 | > 30 |  | 
16 | COc1ccc2c(c1)cc(-c1cc(OC)c(OC)c(OC)c1)n2Cc1ccc(OC(C)CN(C)C)cc1 (stereo unspecified) | 14.7 | 10.6 | 13.3 |  | 
17 | COc1ccc2c(c1)cc(-c1cc(OC)c(OC)c(OC)c1)n2Cc1ccc(OCCN2CCCC2)cc1 | 5.08 | 12.4 | 6.03 |  | 
18 | COc1ccc2c(c1)c(Cc1ccc(OCCN3CCCC3)cc1)c(-c1cc(OC)c(OC)c(OC)c1)n2Cc1ccc(OCCN2CCCC2)cc1 | 4.25 | 9.45 | 7.48 |  | 
